ChEMBL document CHEMBL1135638, “Synthesis, molecular modeling studies, and pharmacological activity of selective A(1) receptor antagonists” (J Med Chem, 2002)

Legend:
[1] = system: Adenosine receptor A2a (Bos taurus); experiment: Percent inhibition of specific [3H]-CGS-21,680 binding to adenosine A2A receptors in bovine striatal membranes at 10 uM concentration
[2] = target: T1, Adenosine receptor A1 (Bos taurus) (UniProt P28190); experiment: Percent inhibition of specific [3H]CHA binding on Adenosine A1 receptor in bovine cortical membranes at 10 uM concentration; format: cell membranes
T1 sequence (whole entry): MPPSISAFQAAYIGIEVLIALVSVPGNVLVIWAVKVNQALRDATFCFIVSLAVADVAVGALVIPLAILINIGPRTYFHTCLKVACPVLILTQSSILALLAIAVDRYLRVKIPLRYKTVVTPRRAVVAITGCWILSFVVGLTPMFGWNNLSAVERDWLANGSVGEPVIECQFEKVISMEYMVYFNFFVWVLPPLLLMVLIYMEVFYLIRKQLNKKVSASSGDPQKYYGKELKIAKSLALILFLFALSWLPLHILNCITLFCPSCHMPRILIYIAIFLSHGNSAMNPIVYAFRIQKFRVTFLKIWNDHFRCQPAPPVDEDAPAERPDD

[3] = target: T2, Adenosine receptor A1 (Bos taurus, UniProt P28190); experiment: Binding affinity to Adenosine A1 receptor in bovine cortical membranes by [3H]N6-cyclohexyl adenosine displacement.; format: cell membranes
T2 sequence (P28190 whole entry): T1 sequence (whole entry)

[4] = target: T2, Adenosine receptor A1; experiment: Binding affinity at bovine Adenosine A1 receptor.
[5] = target: T3, Adenosine receptor A1 (Rattus norvegicus, UniProt P25099); experiment: Binding affinity against rat Adenosine A1 receptor
T3 sequence (P25099 whole entry): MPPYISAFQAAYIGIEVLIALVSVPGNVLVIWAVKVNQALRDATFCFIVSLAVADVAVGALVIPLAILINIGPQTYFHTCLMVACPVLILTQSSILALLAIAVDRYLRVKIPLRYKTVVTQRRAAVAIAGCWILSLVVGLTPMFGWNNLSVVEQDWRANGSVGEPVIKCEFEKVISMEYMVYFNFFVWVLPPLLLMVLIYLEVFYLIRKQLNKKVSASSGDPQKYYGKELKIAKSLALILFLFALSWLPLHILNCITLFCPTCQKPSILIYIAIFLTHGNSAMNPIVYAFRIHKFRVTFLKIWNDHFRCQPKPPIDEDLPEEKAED

[6] = target: T2, Adenosine receptor A1; experiment: Displacement of [3H]DPCPX from Adenosine A1 receptor of bovine cortical membranes without GTP
How it was run: (§1)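 [3H]DPCPX displacement from bovine cortical membranes, method of Pirovano et al., run with and without 1 mM GTP. Values from three separate experiments, mean ± SEM.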

[7] = Compound was evaluated for the inhibition of Adenylate cyclase activity; format: functional
[8] = target: T2, Adenosine receptor A1; experiment: Displacement of [3H]DPCPX from Adenosine A1 receptor of bovine cortical membranes with 1 mM GTP
How it was run: as §1

**Q.** Which inhibition [1] does the source give for CCOCCNc1c(C(=O)OCC)cnc2c1cnn2/C=C/c1ccccc1 here?
**A.** 0%

**Q.** What about the inhibition [2] of the same molecule?
**A.** 51%

**Q.** Which results are given for CCOC(=O)c1cnc2c(cnn2CC(Cl)COc2ccccc2)c1NCCc1ccccc1 (stereo not given)?
**A.** inhibition [1]: 5%; Ki [3]: 456 nM

**Q.** With c1ccc(-c2nc3c(NC4CCCC4)[nH]c4ccccc4c-3n2)cc1 as the molecule, how does the Ki [4] read?
**A.** 10 nM

**Q.** With COc1ccc(-c2nc(N)c3c(C)c(C)n(C(C)c4ccccc4)c3n2)cc1 (stereo not given) as the molecule, how does the Ki [4] read?
**A.** 101 nM

**Q.** Which results are given for CCOC(=O)c1cnc2c(cnn2/C=C/c2ccccc2)c1NCc1ccccc1?
**A.** inhibition [1]: 2%; inhibition [2]: 39%

**Q.** Which Ki [4] does the source give for Cc1nn(C)c2c(=O)[nH]c(-c3ccc(Cl)cc3N)nc12 here?
**A.** 176 nM

**Q.** Which Ki [4] does the source give for Cc1cnc2c(NC3CCCC3)nc3ccccc3n12 here?
**A.** 7.9 nM

**Q.** What does the source list for CCOC(=O)c1cnc2c(cnn2/C=C/c2ccccc2)c1NCCc1ccccc1?
**A.** inhibition [1]: 2%; inhibition [2]: 58%

**Q.** With C[C@H](c1ccccc1)n1c2ccccc2c2c(N)nc(-c3ccccc3)nc21 as the molecule, how does the Ki [4] read?
**A.** 2.6 nM

**Q.** What does the source list for CCCCNc1c(C(=O)OCC)cnc2c1cnn2CC(Cl)COc1ccccc1 (stereo not given)?
**A.** inhibition [1]: 23%; Ki [3]: 1220 nM

**Q.** What does the source list for CCOC(=O)c1cnc2c(cnn2CC(Cl)c2ccccc2)c1N1CCCCC1 (stereo not given)?
**A.** inhibition [1]: 23%; inhibition [2]: 41%

**Q.** Which Ki [4] does the source give for FC(F)(F)c1nnc2c(NC3CCCC3)nc3ccccc3n12 here?
**A.** 7.3 nM

**Q.** With CCOC(=O)c1cnc2c(cnn2/C=C/c2ccccc2)c1N1CCOCC1 as the molecule, how does the inhibition [1] read?
**A.** 0%

**Q.** What about the inhibition [2] of the same molecule?
**A.** 40%

**Q.** Which Ki [4] does the source give for Nc1nc(-c2ccncc2)nc2c1c1c(n2-c2ccccc2)CCCC1 here?
**A.** 600 nM

**Q.** Which inhibition [1] does the source give for CCOC(=O)c1cnc2c(cnn2CC(Cl)COc2ccccc2)c1N1CCOCC1 (stereo not given) here?
**A.** 0%

**Q.** And the inhibition [2]?
**A.** 40%

**Q.** Which Ki [4] does the source give for CCCn1c(=O)c2[nH]c(C3CCC(=O)C3)nc2n(CCC)c1=O (stereo not given) here?
**A.** 15 nM

**Q.** Which inhibition [1] does the source give for CCOC(=O)c1cnc2c(cnn2/C=C/c2ccccc2)c1N1CCCC1 here?
**A.** 0%

**Q.** And the inhibition [2]?
**A.** 39%

**Q.** Which inhibition [1] does the source give for CCOC(=O)c1cnc2c(cnn2CC(Cl)COc2ccccc2)c1N1CCCC1 (stereo not given) here?
**A.** 15%

**Q.** And the inhibition [2]?
**A.** 33%

**Q.** Which Ki [4] does the source give for Nc1nc2ccc(Cl)cc2n2nc(-c3ccccc3F)nc12 here?
**A.** 13 nM

**Q.** With CCCCNc1c(C(=O)OCC)cnc2c1cnn2/C=C/c1ccccc1 as the molecule, how does the inhibition [1] read?
**A.** 0%

**Q.** And the inhibition [2]?
**A.** 60%

**Q.** Which results are given for CCOC(=O)c1cnc2c(cnn2/C=C/c2ccccc2)c1NC1CCCCC1?
**A.** inhibition [1]: 0%; inhibition [2]: 21%

**Q.** What does the source list for CCOC(=O)c1cnc2c(cnn2CC(Cl)c2ccccc2)c1NC1CCCCC1 (stereo not given)?
**A.** inhibition [1]: 0%; Ki [3]: 1490 nM

**Q.** Which results are given for CCOC(=O)c1cnc2c(cnn2CC(Cl)c2ccccc2)c1NCCc1ccccc1 (stereo not given)?
**A.** Ki [5]: 73 nM; Ki [6]: 69.7 nM; IC50 [7]: 52.2 nM; Ki [8]: 56 nM

**Q.** With CCOC(=O)c1cnc2c(cnn2/C=C/c2ccccc2)c1NC1CC1 as the molecule, how does the inhibition [1] read?
**A.** 0%

**Q.** What about the inhibition [2] of the same molecule?
**A.** 67%

**Q.** Which Ki [4] does the source give for CN1C=NC2C(NC3CCCC3)=NC=NC21 (stereo not given) here?
**A.** 540 nM

**Q.** For CCOC(=O)c1cnc2c(cnn2CC(Cl)COc2ccccc2)c1NC1CC1 (stereo not given), which inhibition [1] is on record?
**A.** 34%

**Q.** And the Ki [3]?
**A.** 1050 nM

**Q.** For O=C(O)CCCn1nc(-c2c(-c3ccccc3)nn3ccccc23)ccc1=O, which Ki [4] is on record?
**A.** 6.6 nM

**Q.** For CCOCCNc1c(C(=O)OCC)cnc2c1cnn2CC(Cl)COc1ccccc1 (stereo not given), which Ki [3] is on record?
**A.** 2690 nM

**Q.** For CCOC(=O)c1cnc2c(cnn2CC(Cl)COc2ccccc2)c1NCc1ccccc1 (stereo not given), which inhibition [1] is on record?
**A.** 12%

**Q.** What about the inhibition [2] of the same molecule?
**A.** 36%

**Q.** For CCOC(=O)c1cnc2c(cnn2CC(Cl)c2ccccc2)c1NCc1ccccc1 (stereo not given), which inhibition [1] is on record?
**A.** 0%

**Q.** For CCCNc1c(C(=O)OCC)cnc2c1cnn2/C=C/c1ccccc1, which inhibition [1] is on record?
**A.** 0%

**Q.** And the inhibition [2]?
**A.** 40%

**Q.** Which inhibition [1] does the source give for CCOC(=O)c1cnc2c(cnn2CC(Cl)COc2ccccc2)c1NC1CCCCC1 (stereo not given) here?
**A.** 1%

**Q.** What about the Ki [3] of the same molecule?
**A.** 3710 nM

**Q.** Which results are given for CCOC(=O)c1cnc2c(cnn2CC(Cl)c2ccccc2)c1N1CCCC1 (stereo not given)?
**A.** Ki [5]: 140 nM; Ki [6]: 103 nM; IC50 [7]: 154 nM; Ki [8]: 90 nM

**Q.** With CCCSc1nc(SC(CC)C(N)=O)nc2c1ncn2-c1ccccc1 (stereo not given) as the molecule, how does the Ki [4] read?
**A.** 29.5 nM

**Q.** For O=C(/C=C/C1=CC=CN2N=C(c3ccccc3)CC12)N1CCCC[C@H]1CCO (stereo not given in full), which Ki [4] is on record?
**A.** 0.49 nM

**Q.** Which inhibition [1] does the source give for CCOC(=O)c1cnc2c(cnn2CC(Cl)c2ccccc2)c1N1CCOCC1 (stereo not given) here?
**A.** 0%
